An excerpt weighted towards active compounds, which were near 7.1% of everything screened.
PTEN del growth = PTEN-deleted cell growth suppression; hit rate 1.2% among 140,000; viability, % at 10 µM; HCT116 PTEN-null viability, CellTiter-Glo, 60 h; stronger effect = lower value;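 active means viability at or below a set limit, 4 SD under the median of all tested compounds, cut at about 3.7% in these data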;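 further: PTEN knockout HCT116 line with beta catenin targeted HCT116 as companion control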
HUVEC prolif 384 = inhibitors of human endothelial cell proliferation | HUVEC proliferation, CellTiter-Glo luminescence, 72 h; stronger effect = lower value | viability, % at 10 µM (by protocol) | hit rate 1.1% among 86,000 | AID 648;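 active means viability at or below 30%; inactive means viability above 30%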;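 further: 100% = median luminescence of DMSO-only cell control wells on each plate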
Fibroblast inh = blocks proliferation of human lung fibroblasts; LL 47 human lung fibroblast viability, ATP luminescence; stronger effect = lower value; hit rate 1.1% among 85,000; viability, % at 10 µM;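 active means viability at or below 50% in the single dose screen; inactive means viability above 50%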;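 further: compound exposure lasted 72 h before the ATP readout; 100% = median luminescence of untreated cell-only wells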
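Times – overnight cell rest, 72 h compound treatment at 37 °C · Test system – human lung fibroblast line LL 47, low passage · Amount – 1,150 cells in each well · Controls – cell-only wells, no compound · Doses – 0.1% DMSO in all compound wells · Measured by – CellTiter-Glo luminescence · Buffer or medium – IMEM plus 15% FBS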
HCT116 bCat-KO = beta-catenin-lacking colon tumor cell growth suppression | HCT116 beta-catenin knockout viability, CellTiter-Glo, 60 h; stronger effect = lower value | viability, % at 10 µM | hit rate 1.5% among 140,000 | AID 818;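 active means viability at or under a set limit, the compound median less 4 SD, cut at about 6% in these data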;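 further: 0% = Hyamine 1622 control at 20 µM and 100% = untreated cell control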
Cav3 T inh = blocks human Cav3.2 T-type calcium channel; O95180; Cav3.2-expressing cells, Fluo-4 calcium fluorescence FDSS; stronger effect = lower value; B-score at 10 µM; hit rate 4% among 100,000; AID 449739;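 active means single-dose well whose peak fluorescence ratio is a statistical outlier from its plate by either plate-standardised score or position-corrected B-score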
H69AR growth 86K = blocks growth of human H69AR lung tumor cells; viability, % at 10 µM; H69AR lung tumor viability, ATP luminescence, 72 h; stronger effect = lower value; AID 598; hit rate 6% among 85,000;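 active means viability at or below 40%; inactive means viability above 40%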;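 further: multidrug resistant small cell line overexpressing MRP-1 efflux transporter; 100% = mean luminescence of untreated control wells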
Numbers without * were called inactive; · = not tested or not shown.

SMILES | PTEN del growth | HUVEC prolif 384 | Fibroblast inh | HCT116 bCat-KO | Cav3 T inh | H69AR growth 86K
O=C(c1ccco1)N1CCN(C(c2ccccc2)c2nnnn2C2CCCC2)CC1 (stereo not drawn) | 88.8 | 108.0 | 100.8 | 90.5 | 1.66 | 91.0
O=C(COC(=O)c1ccc(CNS(=O)(=O)c2ccc(F)c(Cl)c2)cc1)NCC1CCCCC1 | 102.9 | · | · | 95.1 | · | ·
CN1C(=O)C2(Nc3ccccc3-c3nc4ccccc4n32)c2ccccc21 (stereo not drawn) | 85.0 | 91.1 | 102.2 | 92.5 | -0.444 | 86.1
CCC1SC2=NC(C)=C(C(=O)OCC(C)C)C(/C=C/c3ccccc3OC)N2C1=O (stereo not drawn) | 86.7 | 114.6 | 100.4 | 81.7 | -2.31 | 86.8
Cc1ccc(OCC(=O)N2CCc3ccccc32)cc1 | 92.0 | · | · | 86.6 | · | ·
CCc1ccc2c(c1)C1(C(=O)N2)N2CCCC2C(C(=O)c2ccc3ccccc3c2)C12C(=O)Nc1ccccc12 (stereo not drawn) | 1.1* | · | · | 1.3* | · | ·
CN(C)/C=C/C(=O)c1ccc(N2CCN(c3ncc(C(F)(F)F)cc3Cl)CC2)cc1 | 10.0 | 2.3* | 52.4 | 2.1* | -0.0634 | 0.8*
CCCOc1cccc(C(=O)Nc2cc(NC(=O)c3ccco3)ccc2OC)c1 | 75.2 | · | · | 87.8 | -6.4* | ·
Cn1c(CNc2nc(-c3ccccc3)cs2)nnc1SCC(=O)OC1CCCCC1 | 101.8 | · | · | 95.7 | -6.11* | ·
O/N=C1\CCc2cc(Cl)ccc21 | 109.6 | 86.3 | 94.6 | 101.7 | 2.45* | 95.4
C=CCSC1=C(C#N)C(c2ccc(C(C)C)cc2)CC(=O)N1 (stereo not drawn) | 110.4 | 70.9 | 109.2 | 104.7 | -3.48* | 81.9
COc1ccc(C(NC(=O)c2cccnc2)c2cc(Cl)c3cccnc3c2O)cc1OC (stereo not drawn) | 8.0 | · | · | 7.8 | 1 | ·
CCOC(=O)Cc1csc(NC(=O)c2c(-c3c(Cl)cccc3Cl)noc2C)n1 | 61.9 | 78.8 | 95.8 | 75.0 | -4.85* | 75.8
CSc1cc(-c2ccc(Cl)cc2)n(Cc2ccccc2)c(=O)c1C#N | 93.9 | 8.8* | 27.2* | 90.0 | -0.374 | 5.4*
COC(C)(C)[C@H](O)COc1c2ccoc2cc2oc(=O)ccc12 | 0.7* | · | · | 0.6* | 0.776 | ·
COc1ccc(-c2nnn(CC(=O)N3CCN(c4ccccc4OC)CC3)n2)cc1 | 83.6 | 98.0 | 97.1 | 95.1 | -0.0404 | 67.1
COc1cc(-c2cc(OC)c3c(C)oc(C)c3c(=O)c2)ccc1O | 55.3 | 71.5 | 86.5 | 46.8 | -2.11 | 29.6*
CC(C)COC(=O)c1ccc2c(c1O)C(=O)c1ccccc1C2=O | 26.4 | 10.2* | 75.5 | 37.6 | 0.327 | 44.6
COC(=O)c1sc(NC(=O)CSc2nc3cccnc3n2C2CCCCC2)nc1C | 91.5 | 56.2 | 88.5 | 83.6 | -2.71 | 20.5*
COc1ccccc1-n1cnc2cc(NCc3cccs3)ccc21 | 15.0 | 41.3 | 46.1* | 17.9 | -3.66 | 26.7*
Cc1ccc(-n2nnnc2SCC(=O)Nc2ccccc2N2CCCCC2)cc1C | 71.4 | 96.7 | 94.9 | 64.9 | -4.09* | 65.5
O=C(Nc1ccc(Br)cc1)c1cccc(N2C(=O)C3C4CCC(C4)C3C2=O)c1 (stereo not drawn) | 83.0 | · | · | 81.7 | · | ·
N#Cc1nc(-c2ccc(OCc3ccccc3)cc2)oc1N1CCC(C(N)=O)CC1 | 102.1 | 28.6* | 79.7 | 92.4 | · | 37.0*
O=C(Nc1ccc(-c2nc3ccccc3o2)cc1)c1ccc2c(c1)OCO2 | 29.4 | 81.7 | 105.6 | 55.3 | -4.37 | 41.6
CCn1ncc(Br)c1C(=O)N(C)C12CC3CC(CC(C3)C1)C2 | 85.6 | 93.5 | 93.4 | 90.6 | -5.06* | 76.9
SMILES | PTEN del growth | HUVEC prolif 384 | Fibroblast inh | HCT116 bCat-KO | Cav3 T inh | H69AR growth 86K
O=C(NCCSCc1ccccc1)c1ccc(F)cc1 | 94.6 | · | · | 95.5 | · | ·
Cc1c(NC(=O)C2CCCNC2=O)c(=O)n(-c2ccccc2)n1C (stereo not drawn) | 38.5 | 93.5 | · | 36.9 | 0.406 | 38.5*
Cc1ccc(S(=O)(=O)N2CCN(C(=O)COc3ccc(NC(=O)c4ccco4)cc3)CC2)cc1 | 82.4 | 88.5 | 105.6 | 89.7 | 0.348 | 36.6*
CCOC(=O)CNC(c1ccccc1)c1cc(Br)ccc1NC(=O)OCC (stereo not drawn) | 78.5 | · | · | 73.4 | -5.91* | ·
O=C1c2ccccc2NC(c2ccco2)N1O (stereo not drawn) | 98.4 | 102.2 | 101.3 | 89.0 | -0.911 | 87.6
CCOC(=O)Nc1ccc(C)cc1Br | 0.2* | 104.0 | 106.6 | 0.4* | 1.37 | 109.3
CCCCc1c(O)nc(SCC(=O)Nc2ccc3c(c2)CCC3)[nH]c1=O | 86.5 | 101.6 | 98.2 | 88.6 | -5.66* | 94.7
COc1ccc2ncc(OC(C)=O)cc2c1 | 102.9 | · | · | 94.0 | · | ·
CCOC(=O)N1CCN(C(=S)Nc2cccc(C)c2)CC1 | 101.0 | · | · | 114.7 | 0.593 | ·
Cc1nn(Cc2ccccc2)c(C)c1NC(=O)c1cc(-c2ccco2)on1 | 102.5 | 97.0 | 98.9 | 90.5 | -6.24* | 93.8
CCC1(C(=O)c2ccc(Cl)cc2)C2c3ccccc3OC(=O)C21C(=O)Nc1ccccc1 (stereo not drawn) | 92.1 | · | · | 92.9 | · | ·
COc1ccc(C(=O)O/N=C(\N)Cc2ccc(Cl)c(Cl)c2)cc1OC | 78.0 | · | · | 86.8 | · | ·
CN(C)CCCn1c(NC(=O)C2CCCCC2)nc2ccccc21 | 83.4 | 84.0 | 89.5 | 82.3 | -3.59* | 62.5
O=C(CSc1nnc(-c2ccccc2)n1Cc1ccccc1)NNC(=O)c1ccccc1O | 39.0 | · | · | 28.4 | · | ·
Cc1cccc(-n2c(=O)[nH]c3c(C(N)=O)nc(-c4ccccc4Cl)nc32)c1 | 1.5* | 88.5 | 53.2 | 1.8* | · | 2.5*
COc1cc(/C=C/C(=O)Nc2cc(C(F)(F)F)ccc2Cl)cc(OC)c1OC | 77.9 | · | · | 85.5 | -5.21* | ·
CCCCNC(=O)CSc1nc2ccccc2c(=O)n1CC1COc2ccccc2O1 (stereo not drawn) | 70.0 | 86.3 | 100.4 | 66.8 | -2.53 | 27.2*
CCN(CC)S(=O)(=O)c1cc(C(=O)Nc2ccc(Cl)cn2)ccc1C | 67.5 | 104.9 | 105.0 | 50.6 | -4.29* | 68.3
Cn1c(O)c(C=Nc2ccc(Cc3ccncc3)cc2)c(=O)n(C)c1=O | · | 103.3 | 102.3 | · | · | 92.1
Cc1nn(Cc2c(F)c(F)c(F)c(F)c2F)c(C)c1NC(=O)c1ccc(COc2ccc(Cl)cc2Cl)o1 | 14.0 | · | · | 4.7* | · | ·
O=c1c2ccccc2nc(SCc2nc(-c3ccccc3)no2)n1-c1ccc(F)cc1 | 66.0 | 90.0 | 86.6 | 68.6 | -4.51* | 92.2
CCN(CC)S(=O)(=O)c1cccc(C(=O)N[C@H](C(=O)NCc2ccc(Cl)cc2)C(C)C)c1 | 79.5 | · | · | 78.5 | -9.8* | ·
COc1ccc(C(=O)/C=C/c2ccccc2OC)c(OC(=O)c2ccc([N+](=O)[O-])cc2)c1 | · | · | · | · | -1.66 | ·
O=C(Nc1ccc(-c2nc3ccccc3o2)cc1)c1cccnc1 | 18.4 | 107.7 | 104.6 | 32.7 | -0.562 | 83.4
COc1ccc(-c2cc(-c3cccs3)c(C#N)c(SCC(=O)NCc3ccccc3OC)n2)cc1 | 6.5 | 45.4 | 48.6* | 10.4 | 1.13 | 11.4*

Screening data (PubChem)
